In ChEMBL document CHEMBL3734716, “Labdane and Clerodane Diterpenoids from Colophospermum mopane” (2015):
Values after ≈ are worked out from the molar mass of the structure shown. Active and inactive are the calls of the source. The rule behind the calls is not given here.

Experiments:
Klebsiella pneumoniae = test: Antibacterial activity against Klebsiella pneumoniae ATCC 13883 after 24 hrs using p-iodonitrotetrazolium violet dye; type: functional; conditions: ATCC 13883, 24 h
How it was run: (§1)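 Broth microdilution MIC. Compounds reconstituted in acetone at a 5 mg/mL starting concentration, then serially doubling-diluted in sterile distilled water. Inoculum approx. 1 × 10^6 CFU/mL. Plates sealed and incubated at 37 °C for 24 h. Growth read after adding p-iodonitrotetrazolium violet (0.4 mg/mL); purple-pink means growth. MIC taken as lowest concentration with no growth. Ciprofloxacin positive control (0.01 mg/mL); acetone solvent and culture controls.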

Escherichia coli = test: Antibacterial activity against Escherichia coli ATCC 8739 after 24 hrs using p-iodonitrotetrazolium violet dye; type: functional; conditions: ATCC 8739, 24 h; how it was run: as §1
Enterococcus faecalis = test: Antibacterial activity against Enterococcus faecalis ATCC 29212 after 24 hrs using p-iodonitrotetrazolium violet dye; type: functional; conditions: ATCC 29212, 24 h; how it was run: as §1
Staphylococcus aureus = test: Antibacterial activity against Staphylococcus aureus ATCC 25923 after 24 hrs using p-iodonitrotetrazolium violet dye; type: functional; conditions: ATCC 25923, 24 h; how it was run: as §1
Homo sapiens = organism: Homo sapiens; test: Modulation of alpha1beta2gamma2S GABAA receptor (unknown origin) expressed in xenopus oocytes assessed as potentiation of GABA-induced chloride current by two-electrode voltage clamp method; type: cell-based

| SMILES | MIC (Klebsiella pneumoniae) [µg/mL] | MIC (Escherichia coli) [µg/mL] | MIC (Enterococcus faecalis) [µg/mL] | MIC (Staphylococcus aureus) [µg/mL] | Activity (Homo sapiens) |
| --- | --- | --- | --- | --- | --- |
| C[C@H]1CC[C@H]2C(C)(C)[C@H](O)CC[C@]2(C)[C@@]12CC[C@](C)(CC(=O)O)O2 | 62.5 (≈ 185 µM) | 125 (≈ 369 µM) | 62.5 (≈ 185 µM) | 125 (≈ 369 µM) | inactive |
| C/C(=C\C(=O)O)CC[C@]1(C)[C@@H](C)CC[C@@]2(C)C(CO)=CCC[C@@H]12 | 625 (≈ 1950 µM) | 125 (≈ 390 µM) | 62.5 (≈ 195 µM) | 62.5 (≈ 195 µM) | inactive |
| CC1=CCC[C@H]2[C@](C)(CC/C(C)=C/C(=O)O)[C@@H](C)CC[C@@]12C | 93.8 (≈ 308 µM) | 15.6 (≈ 51.2 µM) | 31.3 (≈ 103 µM) | 15.6 (≈ 51.2 µM) | inactive |
| C/C(=C\C(=O)O)CC[C@@]1(C)[C@H](C)CC[C@@]2(C)C(CO)=CCC[C@H]12 (relative stereo) | 93.8 (≈ 293 µM) | 125 (≈ 390 µM) | 125 (≈ 390 µM) | 62.5 (≈ 195 µM) | inactive |
| CC(=O)O[C@@H]1CC[C@@]2(C)[C@@H](CC[C@H](C)[C@]23CC[C@](C)(CC(=O)O)O3)C1(C)C | 62.5 (≈ 164 µM) | 125 (≈ 328 µM) | 62.5 (≈ 164 µM) | 125 (≈ 328 µM) | inactive |
| C[C@H]1CC[C@H]2C(C)(C)CCC[C@]2(C)[C@@]12CC[C@](C)(CC(=O)O)O2 | 46.9 (≈ 145 µM) | 125 (≈ 388 µM) | 125 (≈ 388 µM) | 62.5 (≈ 194 µM) | inactive |
| O=C(O)c1cn(C2CC2)c2cc(N3CCNCC3)c(F)cc2c1=O [CIPROFLOXACIN] | 0.078 (≈ 0.235 µM) | 0.156 (≈ 0.471 µM) | 0.156 (≈ 0.471 µM) | 0.156 (≈ 0.471 µM) |  |

Second part, the molecule after the results:

| MIC (Klebsiella pneumoniae) [µg/mL] | MIC (Escherichia coli) [µg/mL] | MIC (Enterococcus faecalis) [µg/mL] | MIC (Staphylococcus aureus) [µg/mL] | Activity (Homo sapiens) | SMILES |
| --- | --- | --- | --- | --- | --- |
| 62.5 (≈ 196 µM) | 125 (≈ 393 µM) | 62.5 (≈ 196 µM) | 93.7 (≈ 294 µM) | inactive | C[C@H]1CC=C2[C@@H](CC[C@@H](O)C2(C)C)[C@]1(C)CCC1=CC(=O)OC1 |
| 62.5 (≈ 193 µM) | 125 (≈ 385 µM) | 125 (≈ 385 µM) | 93.7 (≈ 289 µM) | inactive | C[C@H]1CC[C@H]2C(C)(C)[C@H](O)CC[C@]2(C)[C@@]12CC[C@@](C)(CCO)O2 |
|  |  |  |  | inactive | C[C@@H]1CC[C@@]2(C)[C@H](CC[C@@H]3O[C@@]32C)[C@@]1(C)CCC1=CC(=O)OC1 |
| 62.5 (≈ 195 µM) | > 250 | 62.5 (≈ 195 µM) | 62.5 (≈ 195 µM) | inactive | C/C(=C\C(=O)O)CC[C@]1(C)[C@@H](C)CC[C@]2(C)[C@H]1CC[C@H]1O[C@]12C |
| 62.5 (≈ 195 µM) | 250 (≈ 780 µM) | 125 (≈ 390 µM) | 125 (≈ 390 µM) | inactive | C[C@H]1CC[C@H]2C(C)(C)CCC[C@]2(C)[C@@]1(O)CCC1=CC(=O)OC1 |
